Source: PubChem
Many of the other results were omitted from the sample, so hits are more common in it than they were.
PolyA inh: yeast polyadenylation inhibition | activity score, % at 12 µM | AID 1875 | S. cerevisiae SKY197-pL101 polyadenylation reporter, beta-gal luminescence; efflux-impaired pdr1/pdr3 knockout yeast; score 100 = 6 SD above DMSO | 300,000 compounds, 0.02% hits;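 active = lowest replicate activity score at least 50, where 100 means six control SD above control mean; inconclusive = lowest score under 50 but half or more replicates reach 50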;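 note: yeast exposed to compound for 9 h at 30 °C; higher score means more reporter readthrough which indicates perturbed polyadenylation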
NALP1 inh: NALP1 inhibition; S. cerevisiae NALP1/ASC/caspase-1 growth, X-gal OD620, 72 h; inhibition, % at 10 µM; 280,000 compounds, 0.61% hits; AID 2071; in the data active = inhibition mostly above about 24%, no sharp cut-off; inactive = mostly below about 32%
Calb FLC: affects C. albicans growth with fluconazole | C. albicans CaCi-2 (fluconazole-resistant clinical isolate) + fluconazole, Alamar Blue growth, 48 h | growth inhibition, % (no concentration beside the values) | 300,000 compounds, 0.57% hits;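 active = growth inhibition above about 58% in most replicates, limit read from the data, passing the limit was not always enough; inconclusive = exactly half the replicates above a set limit; inactive = most replicates below a set limit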;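 note: all wells also contain fluconazole at 8 µg/ml as a sub-toxic cotreatment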
NLRP3 yeast inh: blocks the NALP3 inflammasome reconstituted in yeast; 330,000 compounds, 0.39% hits; Yeast reconstituted NLRP3/ASC/caspase-1, beta-gal luminescence, 24 h; AID 2825; inhibition, % at 10 µM;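 active = inhibition of 50% or more; inactive = inhibition below 50%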
T cruzi repl: blocks replication of Trypanosoma cruzi; 300,000 compounds, 1.4% hits; inhibition, % (concentration not given with the values); T. cruzi beta-gal in NIH3T3, luminescence, 90 h;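 active = mean inhibition across valid replicates above about 55%, limit read from the data; inconclusive = mean below that limit but half or more replicates reach it; inactive = mean below it, under half of replicates reach it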;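 note: signal also drops with host cell toxicity which is not excluded here; higher percent means less beta-gal luminescence so fewer parasites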
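Incubation – ≥90 h infection period, 3 h prior cell attachment · System – NIH/3T3 fibroblasts plus reporter T. cruzi · Doses – compound pinned at 50 nL/well, DMSO · Read-out basis – percent inhibition of parasite-derived β-gal signal · Signal – luminescent β-galactosidase signal after 60 min lysis · Also added – 5000 T. cruzi trypomastigotes/well · Medium – Low-serum DMEM with 2% FBS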
Lmaj promast: inhibitors of Leishmania major promastigote growth; 200,000 compounds, 9% hits; inhibition, % at 10 µM; Leishmania major promastigotes, resazurin fluorescence viability; in the data active = inhibition above about 50%;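 note: promastigotes grown with compound for 44 hours at 28 °C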
Lmaj promast 1uM: inhibitors of Leishmania major promastigote growth, repeat at 1 uM | 1,100 compounds, 13% hits | shares compounds with Lmaj promast | inhibition, % at 1 µM | L. major promastigote growth, resazurin fluorescence, 48 h | AID 1258;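 active = inhibition above about 50% in both repeat tests, limit read from the data; inconclusive = one repeat under the set limit, the other over it; inactive = both repeats under the set limit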
Of the large screens only hits and unclear results are named; the others gave an inactive call (follow-up assays come after a bar, where shown).

Clc1cccc(OCCCn2ccnc2)c1	none (no result: Lmaj promast)
CCC(C)NCCOc1ccc(Br)cc1 (stereo unspecified)	Lmaj promast 82.3 | Lmaj promast 1uM inactive
O=C1C=C(N(CCO)Cc2ccccc2)c2ccccc2C1=O	T cruzi repl 77.7, Lmaj promast 95.5 (no result: NLRP3 yeast inh) | Lmaj promast 1uM inactive
O=C(CN1CCCCC1)Nc1cccc(Cl)c1	none
CCCC[C@@H]1CNCCN1CCCc1cc(OC)c(OC)c(OC)c1	none (no result: NALP1 inh, Lmaj promast)
COc1cc2c(cc1OC)C(c1ccc(-c3ccccc3Cl)o1)=NCC2	Lmaj promast 68.1 (no result: T cruzi repl) | Lmaj promast 1uM inactive
CC(C)=CCCC(C)CN(C)CCc1ccccn1 (stereo unspecified)	T cruzi repl 63.3, Lmaj promast 82.9 | Lmaj promast 1uM inactive
c1ccc(-c2n[nH]c(-c3ccccn3)n2)nc1	Lmaj promast 100.4 | Lmaj promast 1uM inactive
CCn1c(SCC(=O)NC2=NCCS2)nnc1C(C)NC(=O)c1ccc(Cl)cc1 (stereo unspecified)	none (no result: Lmaj promast)
Cc1ccc(Oc2ccc(-c3nc(N)nc(N)n3)cc2)cc1C	Lmaj promast 99.3 | Lmaj promast 1uM inactive
CCOC1(OCC)C(c2ccc(Cl)cc2)C(C#N)(C#N)C1(OCC)OCC (stereo unspecified)	Lmaj promast 100.0 (no result: NALP1 inh) | Lmaj promast 1uM inactive
CC1CCCN(CCCNC(=O)C2CCC(CNS(=O)(=O)c3cccc4nsnc34)CC2)C1 (stereo unspecified)	none (no result: Lmaj promast)
COc1cccc(C2C(C(=O)c3ccco3)=C(O)C(=O)N2CCN(C)C)c1OC (stereo unspecified)	Lmaj promast 61.6 | Lmaj promast 1uM inactive
Cc1ccccc1-n1sc2cc(F)ccc2c1=O	Lmaj promast 80.0 (no result: PolyA inh, Calb FLC, T cruzi repl) | Lmaj promast 1uM inactive
Cc1ccc(C(=O)N(CC(=O)NC2CCCC2)Cc2cccs2)s1	none
COc1ccc(OC)c(C(c2nnnn2C2CCCC2)N2CCc3ccccc3C2)c1 (stereo unspecified)	Lmaj promast 88.0 | Lmaj promast 1uM inactive
CC1=NN(C(=O)Cc2ccccc2)C(O)(c2cccnc2)C1 (stereo unspecified)	none
Nc1cccc2c1C(=O)N(CCOc1ccccc1F)C2=O	none (no result: Lmaj promast)
S=c1[nH]ccn1-c1cccc(Cl)c1	Lmaj promast 58.7 | Lmaj promast 1uM inactive
O=S(=O)(c1ccccc1)c1ncc(C(F)(F)F)cc1Cl	Lmaj promast 72.0 | Lmaj promast 1uM inactive
CCOC1(OCC)C(c2ccc(N)cc2)C(C#N)(C#N)C1(OCC)OCC (stereo unspecified)	Calb FLC inconclusive, Lmaj promast 62.9 | Lmaj promast 1uM inactive
O=c1ccsn1Cc1ccccc1	T cruzi repl 67.2, Lmaj promast 100.5 | Lmaj promast 1uM inactive
O=C(CNC(=O)c1ccc2c(c1)OCCO2)N/N=C/c1cccc(Br)c1	none
Cc1cnn(C(=O)c2ccccc2Br)c1	none
CC(C)COc1cccc(C(=O)Nc2ccc(N3CCOCC3)cc2N2CCOCC2)c1	none (no result: NALP1 inh, Lmaj promast)
Cc1cc2nc(C3CCN(Cc4nnnn4Cc4ccccc4)CC3)[nH]c2cc1C	Calb FLC inconclusive, Lmaj promast 90.9 | Lmaj promast 1uM inactive
CC(=O)Oc1ccc2ccccc2c1C(NC(=O)Cc1ccccc1)c1ccccc1 (stereo unspecified)	none
O=C(C[n+]1ccccc1)c1ccc(-c2ccccc2)cc1	Lmaj promast 95.6 | Lmaj promast 1uM inactive
Cc1cccc2cc(-c3ccccc3)c(-c3ccccc3)c[n+]12	Lmaj promast 100.1 (no result: NLRP3 yeast inh) | Lmaj promast 1uM inactive
CCCC1COC(Cn2cncn2)(c2ccc(C)cc2)O1 (stereo unspecified)	T cruzi repl inconclusive, Lmaj promast 54.7 | Lmaj promast 1uM inactive
CC(=O)C1=C(O)CC(C)(C)CC1=NCc1nc2ccccc2[nH]1	none
CCc1cc(=O)n2[nH]c(-c3ccccc3)c(-c3ccccc3)c2n1	none (no result: Lmaj promast)
Cc1ccc2cccc(OCC(=O)Nc3ccc(N4CCOCC4)cc3)c2n1	none
O=C1C(Cc2ccccc2)Nc2ncnc(N3CCN(c4ccccc4)CC3)c2N1Cc1ccc(Br)cc1 (stereo unspecified)	none (no result: PolyA inh, NALP1 inh, Calb FLC, T cruzi repl, Lmaj promast)
CN(C)S(=O)(=O)c1cccn1-c1ncc(C(F)(F)F)cc1Cl	Lmaj promast 100.2 | Lmaj promast 1uM inactive
Cc1ccc(-c2cc(C(F)F)n3ncc(C(=O)N4CCCCC4c4cccnc4)c3n2)cc1 (stereo unspecified)	T cruzi repl 62.7, Lmaj promast 95.2 | Lmaj promast 1uM inactive
O=S(=O)(Nc1ccncc1)c1cc(Cl)ccc1Cl	none (no result: Lmaj promast)
CC(SC#N)C(=O)C12CC3CC(CC(C3)C1)C2 (stereo unspecified)	Lmaj promast 62.7 | Lmaj promast 1uM inactive
COCCNC(=O)/C(C#N)=C/c1ccc(O)cc1	none (no result: NALP1 inh, Lmaj promast)
Cc1ccc(N(CC(O)CON=C2c3ccccc3-c3ccccc32)S(C)(=O)=O)cc1 (stereo unspecified)	T cruzi repl inconclusive, Lmaj promast 100.0 | Lmaj promast 1uM inconclusive
S=c1[nH]nc(-c2cc(-c3ccccc3)n[nH]2)n1/N=C/c1ccc(Br)s1	none (no result: Lmaj promast)
C#CCOCCOCCOCCNc1nc(N2CCN(C(=O)[C@H](CCCCN)n3cc(CCCC)nn3)CC2)nc(N2CCN(C(=O)[C@H](CCCCN)n3cc(CCC(=O)O)nn3)CC2)n1	none (no result: PolyA inh, NALP1 inh, Calb FLC, T cruzi repl, Lmaj promast)
OCCC1CN(Cc2cnc(-c3ccc(Cl)cc3)nc2)CCN1C1CCCCC1 (stereo unspecified)	Lmaj promast 87.4 | Lmaj promast 1uM inactive
CN1CCCCc2c1[nH]c1ccccc1c2=O	Lmaj promast 98.2 | Lmaj promast 1uM inactive
CC(=O)Nc1ccc(C(=O)OCC(=O)Nc2c(F)cccc2F)cc1	T cruzi repl inconclusive (no result: Lmaj promast)
CCOC(=O)c1sc(NC(=O)CN2CCCC2)c(C(=O)OCC)c1C	Lmaj promast 92.6 | Lmaj promast 1uM inactive
CCOC(=O)C(=O)N1c2ccccc2C(N(C(=O)C(=O)OCC)c2ccccc2)CC1C (stereo unspecified)	none (no result: Lmaj promast)
N#Cc1c(-c2ccc(Cl)cc2Cl)nc2n(c1=O)CCS2	none
CCCNCC1C(Oc2ccc(Cl)cc2)C(=O)N1c1ccccc1C (stereo unspecified)	Lmaj promast 91.0 | Lmaj promast 1uM inactive
Cc1cc(Nc2ncc(Cl)cc2Cl)n(-c2ccccc2C)n1	Lmaj promast 81.9 | Lmaj promast 1uM inactive
O=C(O)C1C2C=CC(C2)C1C(=O)Nc1ccc(C(=O)N2CCCCC2)cc1 (stereo unspecified)	none (no result: PolyA inh, Calb FLC, T cruzi repl)
CN(C)c1ccc(/C=C2\CCC/C(=C\c3ccccc3)C2=O)cc1	none (no result: NLRP3 yeast inh)
Cc1cccc(N2C(=O)C3CC3C2=O)c1 (stereo unspecified)	none
CCC(=O)N1CCN(c2ccc(NC(=O)COc3ccc(CC)cc3)cc2)CC1	none (no result: Lmaj promast)
O=Cc1cnc(N2CCN(Cc3ccccc3)CC2)s1	none
Cc1cc(C)c2c(c1)-c1cc(C)nn1C(c1ccc3c(c1)OCO3)N2 (stereo unspecified)	Calb FLC inconclusive, Lmaj promast 99.1 | Lmaj promast 1uM 76.4
